Experimental data published in ChEMBL document CHEMBL5104120, “Morpholine substituted quinazoline derivatives as anticancer agents against MCF-7, A549 and SHSY-5Y cancer cell lines and mechanistic studies” (RSC Med Chem, 2022).

Legend:
SH-SY5Y [1] = assay: Antiproliferative activity against human SH-SY5Y cells assessed as inhibition of cell growth incubated for 48 hrs by MTT assay; assay type: functional, cell-based
How it was run: (§1)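 Cell lines from NCCS; ~8000 cells/well grown 24 h at 37 °C, 5% CO2, serum-starved 8 h to synchronize, then complete medium restored. Compounds applied at 1, 5, 10 and 25 μM in triplicate for 48 h. MTT added after medium removal, 4 h in dark; formazan dissolved in DMSO, absorbance at 590 nm read as % viability (mean ± S.D.); IC50 in μM.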

MCF7 [2] = assay: Antiproliferative activity against human MCF7 cells assessed as inhibition of cell growth incubated for 48 hrs by MTT assay; assay type: functional, cell-based; settings: MCF7, 48 h; how it was run: as §1
A549 = assay: Antiproliferative activity against human A549 cells assessed as inhibition of cell growth incubated for 48 hrs by MTT assay; assay type: functional, cell-based; settings: A549, 48 h; how it was run: as §1
HT-29 = assay: Antiproliferative activity against human HT-29 cells assessed as inhibition of cell growth incubated for 72 hrs by SRB assay; assay type: functional, cell-based; settings: HT-29, 72 h
MCF7 [3] = assay: Antiproliferative activity against human MCF7 cells assessed as inhibition of cell growth incubated for 72 hrs by SRB assay; assay type: functional, cell-based; settings: MCF7, 72 h
[4] = Cytotoxicity against human HEK293 cells assessed as inhibition of cell growth incubated for 48 hrs by MTT assay; assay type: toxicity, cell-based
SH-SY5Y [5] = assay: Induction of apoptosis in human SH-SY5Y cells assessed as viable cells at 10 uM incubated for 48 hrs by AnnexinV staining based cytofluorimetric analysis (reference value: 98.6 %); assay type: functional; settings: read-out: Activity
How it was run: (§2)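 SHSY5Y cells grown in 6-well plates and exposed to compounds at 10 μM for 48 h. Cells plus medium centrifuged at 1200 rpm for 5 min, washed in 1× PBS, then incubated with Annexin V/dead cell reagent 30 min at room temperature in dark. Annexin V […] populations quantified on a Muse cytofluorimetric analyzer.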

SH-SY5Y [6] = assay: Induction of apoptosis in human SH-SY5Y cells assessed as late apoptotic cells at 10 uM incubated for 48 hrs by AnnexinV staining based cytofluorimetric analysis (reference value: 0.24 %); assay type: functional; how it was run: as §2
SH-SY5Y [7] = assay: Induction of apoptosis in human SH-SY5Y cells assessed as necrotic cells at 10 uM incubated for 48 hrs by AnnexinV staining based cytofluorimetric analysis (reference value: 0 %); assay type: functional; how it was run: as §2
SH-SY5Y [8] = assay: Induction of apoptosis in human SH-SY5Y cells assessed as early apoptotic cells at 10 uM incubated for 48 hrs by AnnexinV staining based cytofluorimetric analysis (reference value: 1.16 %); assay type: functional; how it was run: as §2
SH-SY5Y [9] = assay: Cell cycle arrest in human SH-SY5Y cells assessed as cells in S phase at 10 uM incubated for 48 hrs by PI staining based flow cytometry analysis (reference value: 16.2 %); assay type: functional
SH-SY5Y [10] = assay: Cell cycle arrest in human SH-SY5Y cells assessed as cells in G0/G1 phase at 10 uM incubated for 48 hrs by PI staining based flow cytometry analysis (reference value: 53.2 %); assay type: functional
SH-SY5Y [11] = assay: Cell cycle arrest in human SH-SY5Y cells assessed as cells in G2 phase at 10 uM incubated for 48 hrs by PI staining based flow cytometry analysis (reference value: 31.1 %); assay type: functional
B16 = assay: Antiproliferative activity against mouse B16 cells assessed as inhibition of cell growth incubated for 72 hrs by tryphan blue staining; assay type: functional, cell-based; settings: B16, 72 h
L1210 = assay: Antiproliferative activity against mouse L1210 cells assessed as inhibition of cell growth incubated for 72 hrs by tryphan blue staining; assay type: functional, cell-based; settings: L1210, 72 h
NIH3T3 = assay: Antiproliferative activity against mouse NIH3T3 cells assessed as inhibition of cell growth incubated for 72 hrs by tryphan blue staining; assay type: functional, cell-based; settings: NIH3T3, 72 h
HeLa = assay: Antiproliferative activity against human HeLa cells assessed as inhibition of cell growth incubated for 72 hrs by tryphan blue staining; assay type: functional, cell-based

Row | IC50 (SH-SY5Y [1]) [µM] | IC50 (MCF7 [2]) [µM] | IC50 (A549) [µM] | SMILES | IC50 at 48 h [4] [µM] | other results
1 | > 25 | > 25 | 9.47 | c1ccc(-c2nc(N3CCOCC3)c3ccccc3n2)cc1 | – | –
2 | – | – | – | O=C1Nc2ccc(F)cc2/C1=N/Nc1nc(-c2ccccc2)nc2ccccc12 | – | IC50 (HT-29): 14.3 µM; IC50 (MCF7 [3]): 7.4 µM
3 | 15.8 | 6.69 | 9.83 | FC(F)(F)c1ccc(-c2nc(N3CCOCC3)c3ccccc3n2)cc1 | > 25 | –
4 | 3.36 | 3.15 | 8.55 | COc1cc(-c2nc(N3CCOCC3)c3ccccc3n2)cc(OC)c1OC | – | viability at 10 µM (SH-SY5Y [5]): 0.42%; Activity (SH-SY5Y [6]): 77.6%; Activity (SH-SY5Y [7]): 19.2%; Activity (SH-SY5Y [8]): 2.71%; Activity (SH-SY5Y [9]): 14.4%; Activity (SH-SY5Y [10]): 62.1%; Activity (SH-SY5Y [11]): 24.3%
5 | 20.7 | 5.57 | 12.5 | Oc1ccc(-c2nc(N3CCOCC3)c3ccccc3n2)cc1 | > 25 | –
6 | 14.5 | > 25 | 11.5 | c1ccc2[nH]c(-c3nc(N4CCOCC4)c4ccccc4n3)cc2c1 | – | –
7 | 24.3 | 10.1 | 17.7 | CSc1ccc(-c2nc(N3CCOCC3)c3ccccc3n2)cc1 | – | –
8 | – | – | – | O=[N+]([O-])c1ccc(-c2nnc3c4cc(Cl)ccc4nc(N4CCOCC4)n23)s1 | – | IC50 (B16): 0.24 µM; IC50 (L1210): 0.58 µM; IC50 (NIH3T3): 2.74 µM; IC50 (HeLa): 6.43 µM
9 | > 25 | 5.01 | 20.8 | COc1ccc(-c2nc(N3CCOCC3)c3ccccc3n2)cc1 | > 25 | –
10 | > 25 | > 25 | 11.1 | N#Cc1ccc(-c2nc(N3CCOCC3)c3ccccc3n2)cc1 | – | –
11 | 15.2 | 10.5 | 9.5 | CC(C)c1ccc(-c2nc(N3CCOCC3)c3ccccc3n2)cc1 | – | –
12 | > 25 | > 25 | 10.8 | Fc1ccccc1-c1nc(N2CCOCC2)c2ccccc2n1 | – | –
13 | 9.54 | 6.44 | 10.4 | CN(C)c1ccc(-c2nc(N3CCOCC3)c3ccccc3n2)cc1 | > 25 | viability at 10 µM (SH-SY5Y [5]): 0.55%; Activity (SH-SY5Y [6]): 78.2%; Activity (SH-SY5Y [7]): 19%; Activity (SH-SY5Y [8]): 2.23%; Activity (SH-SY5Y [9]): 15.3%; Activity (SH-SY5Y [10]): 59%; Activity (SH-SY5Y [11]): 26.2%
14 | 22 | > 25 | 17.8 | Fc1cccc(Cl)c1-c1nc(N2CCOCC2)c2ccccc2n1 | – | –
15 | 18 | 4.93 | 18.9 | Cc1ccc(-c2nc(N3CCOCC3)c3ccccc3n2)cc1 | – | –

Row | SMILES | IC50 (SH-SY5Y [1]) [µM] | IC50 (MCF7 [2]) [µM] | IC50 (A549) [µM] | IC50 at 48 h [4] [µM] | other results
16 | COc1cc2c(c(OC)c1OC)-c1ccc(OC)c(=O)cc1[C@@H](NC(C)=O)CC2 [COLCHICINE] | 7.89 | 5.19 | 5.13 | > 25 | –
